For 39 compounds, Remaining PrP-Sc level results are on record in ChEMBL document CHEMBL1156119 (J Med Chem, 2009).

Molecules are shown by their SMILES.

The subject of this experiment is SMB. The experiment can be described thus: Antiprion activity against Scrapie prion protein-mediated scrapie in mouse SMB cells assessed as remaining PrP-Sc level at 20 uM after 5 days by Bradford assay relative to control. Type of experiment: cell-based. The procedure, abridged:
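SMB scrapie-infected mouse cells, non-neuronal, in medium 199 with 10% newborn calf and 5% fetal calf serum, seeded at 3 × 10⁴ cells/well and attached for 24 h. Compound DMSO stocks were diluted via HBSS into medium and applied for 5 days. Lysates of ~30-40 μg protein/well were dot-blotted, digested with proteinase K at 75 μg mL⁻¹ (1 h, 37 °C) and denatured in 1.8 M guanidine thiocyanate. Read-out was %PrP^Sc versus DMSO-only control, in triplicate.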

Consider `O=C(Nc1cccc2c(O)cccc12)C(=O)c1c[nH]c2ccccc12`, for which the Remaining PrP-Sc level was determined as 101%.
For `O=C(NC1CCCCC1)C(=O)c1c[nH]c2ccccc12`, the Remaining PrP-Sc level amounted to 83.1%.
Turning to `Cc1[nH]c2ccccc2c1C(=O)C(=O)Nc1cccc(C#N)c1`, the Remaining PrP-Sc level was determined as 78.5%.
`N#Cc1cccc(NC(=O)C(=O)c2c[nH]c3ccccc23)c1`: the Remaining PrP-Sc level was 70.1%.
The figure for `Cn1cc(C(=O)C(=O)Nc2cccc3c(O)cccc23)c2ccccc21` is 114%; for `Cc1[nH]c2ccccc2c1C(=O)C(=O)Nc1ccc(O)cc1` it is 83.1%; for `Cc1[nH]c2ccccc2c1C(=O)C(=O)N1CCOCC1` it is 81.9%.
The figure for `Cc1ccccc1NC(=O)C(=O)c1c[nH]c2ccccc12` is 93.8%; for `Cc1[nH]c2ccccc2c1C(=O)C(=O)NCc1cccnc1` it is 73.7%.
For `Cn1cc(C(=O)C(=O)Nc2cccc(F)c2)c2ccccc21` the value was 11.6%; for `O=C(NCc1ccco1)C(=O)c1c[nH]c2ccccc12`, 95.2%; for `Cn1cc(C(=O)C(=O)Nc2cccc(CO)c2)c2ccccc21`, 137%.
For `C=CCNC(=O)C(=O)c1c[nH]c2ccccc12`, the Remaining PrP-Sc level worked out at 158%.
For `COc1cc(NC(=O)C(=O)c2c[nH]c3ccccc23)cc(OC)c1` the value was 75.4%.
As to `O=C(C(=O)N1CCCCC1)c1c[nH]c2ccccc12`, the Remaining PrP-Sc level is 112%.
The figure for `COc1ccc(NC(=O)C(=O)c2c(C)[nH]c3ccccc23)cc1` is 72.4%; for `COc1cc(NC(=O)C(=O)c2c[nH]c3ccccc23)cc(OC)c1OC` it is 143%; for `Cn1cc(C(=O)C(=O)NCc2ccco2)c2ccccc21` it is 109%.
As for `COc1cc(NC(=O)C(=O)c2c(C)[nH]c3ccccc23)ncn1`, the Remaining PrP-Sc level is 69.7%.
With `Cc1[nH]c2ccccc2c1C(=O)C(=O)Nc1cccc(F)c1`, the Remaining PrP-Sc level came out at 64%.
As for `CCCCNC(=O)C(=O)c1c[nH]c2ccccc12`, the Remaining PrP-Sc level was 80.8%.
`O=C(NCc1ccccc1)C(=O)c1c[nH]c2ccccc12`: the Remaining PrP-Sc level turned out to be 90%.
The figure for `CCc1cccc(NC(=O)C(=O)c2c(C)[nH]c3ccccc23)c1` is 78.8%; for `O=C(NCc1cccnc1)C(=O)c1c[nH]c2ccccc12` it is 107%; for `CC(=O)c1cccc(NC(=O)C(=O)c2c(C)[nH]c3ccccc23)c1` it is 84.4%.
Take `O=C(Nc1ccccc1Cl)C(=O)c1c[nH]c2ccccc12`: the Remaining PrP-Sc level stood at 85.4%.
For `O=C(Nc1cc(F)c(F)c(F)c1)C(=O)c1c[nH]c2ccccc12` the value was 62.5%; for `COc1cccc(CNC(=O)C(=O)c2c[nH]c3ccccc23)c1`, 104%; for `Cc1[nH]c2ccccc2c1C(=O)C(=O)Nc1cccc2ccccc12`, 96.3%.
The figure for `O=C(C(=O)N1CCOCC1)c1c[nH]c2ccccc12` is 80.3%; for `O=C(Nc1cccc2ccc(O)cc12)C(=O)c1c[nH]c2ccccc12` it is 115%; for `O=C(Nc1cccc(Oc2ccccc2)c1)C(=O)c1c[nH]c2ccccc12` it is 98.3%.
Take `CCc1cccc(NC(=O)C(=O)c2cn(C)c3ccccc23)c1`: the Remaining PrP-Sc level turned out to be 132%.
In the case of `COc1cccc(NC(=O)C(=O)c2c(C)[nH]c3ccccc23)c1`, the Remaining PrP-Sc level came to 133%.
As to `O=C(Nc1cccc2ccccc12)C(=O)c1c[nH]c2ccccc12`, the Remaining PrP-Sc level was found to be 135%.
The figure for `CC(=O)c1cccc(NC(=O)C(=O)c2cn(C)c3ccccc23)c1` is 157%; for `COc1ccc(CNC(=O)C(=O)c2c[nH]c3ccccc23)cc1` it is 104%; for `CCCCNC(=O)C(=O)c1cn(C)c2ccccc12` it is 124%.
For `Cc1[nH]c2ccccc2c1C(=O)C(=O)Nc1cccc(CO)c1` the value was 80.8%.
